Measured values reported in ChEMBL document CHEMBL3351432, “Microwave-assisted synthesis of phenanthroimidazole derivatives as stabilizer of c-myc G-quadruplex DNA” (Bioorg Med Chem, 2014).
Activity calls are given as the source filed them. The calls are words filed in the database; no cut-off is given here.

Legend:
HeLa = experiment: Growth inhibition of human HeLa cells after 72 hrs by MTT assay; type: functional, cell-based
Method in brief: (§1)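 MTT viability assay. Cells seeded at 3 × 10^3 per well and allowed 24 h, then treated 72 h with a concentration series from 1 mM DMSO stocks. MTT (5 mg/ml in PBS) added for 5 h, formazan dissolved in DMSO, absorbance read at 570 nm.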

[1] = Drug uptake in cytoplasm of human MCF7 cells at 10 uM after 24 hrs by fluorescence microscopy; type: ADME, cell-based; settings: mcf7, 24 h
Method in brief: (§2)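 MCF-7 cells seeded at 5 × 10^4 per well, exposed to compound at 10 μM for 24 h, then imaged by fluorescence microscopy for intracellular fluorescence and morphology.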

MDA-MB-231 = experiment: Growth inhibition of human MDA-MB-231 cells after 72 hrs ny MTT assay; type: functional, cell-based; settings: MDA-MB-231, 72 h; method in brief: as §1
[2] = Drug uptake in nucleus of human MCF7 cells at 10 uM after 24 hrs by fluorescence microscopy; type: ADME, cell-based; settings: mcf7, 24 h; method in brief: as §2
MCF7 [3] = experiment: Growth inhibition of human MCF7 cells after 72 hrs by MTT assay; type: functional, cell-based; settings: MCF7, 72 h; method in brief: as §1
[4] = Binding affinity to c-myc G-quadruplex DNA (unknown origin) assessed as change in melting temperature at 1 uM by FRET assay
Method in brief: (§3)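 FAM/TAMRA dual-labelled c-myc oligonucleotide (1 μM) in Tris-KCl buffer pH 7.2, annealed at 92 °C for 5 min and slowly cooled to room temperature. Compound added at varying concentrations. Fluorescence melting curves recorded on a real-time PCR system, holding each temperature 30 s before each reading. Tm shift taken relative to the no-compound control.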

[5] = Binding affinity to c-myc G-quadruplex DNA (unknown origin) assessed as hypochromism at IL absorption at 20 uM by electronic spectra titration method
Method in brief: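 Titration in Tris-KCl buffer pH 7.2 with ligand held at 20 μM and G4 DNA added stepwise. 3 min incubation before each UV-vis spectrum. Hypochromism read at the intraligand band (250–300 nm).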

[6] = Stabilization of c-myc G-quadruplex DNA (unknown origin) assessed as reduction in Taq polymerase-mediated 5' to 3' extension at 10 to 40 uM by PCR stop assay
Method in brief: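 PCR-stop assay in 1× PCR buffer with c-myc G4 DNA primer pair (10 pM each), dNTPs 0.16 mM, Taq 2.5 U and compound over 0–250 μM. Cycling: 94 °C 3 min, then 30 cycles of 94/58/72 °C for 30 s each. Products run on 15% native PAGE in TBE and silver stained.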

MCF7 [7] = experiment: Induction of cell membrane changes in human MCF7 cells assessed as roughening and unevening of cell membrane surface at 10 uM after 24 hrs by fluorescence microscopy; type: functional; method in brief: as §2
MCF7 [8] = experiment: Induction of apoptosis in human MCF7 cells assessed as cell membrane rupture at 10 uM after 24 hrs by fluorescence microscopy; type: functional, cell-based; method in brief: as §2
[9] = Binding affinity to c-myc G-quadruplex DNA (unknown origin) assessed as reduction in DNA CD signal strengths […] by CD spectroscopy; parameters: scale not given: the % may be the effect or the level left
Method in brief: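 CD of pre-folded c-myc G4 DNA (2 × 10^-6 M) in Tris-KCl buffer pH 7.2, 1 cm cell. Ligand added from 1 mM stock every 3 min, final range (0–118) × 10^-6 M.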

MCF7 [10] = experiment: Induction of cell shrinking in human MCF7 cells at 10 uM after 24 hrs by fluorescence microscopy; type: functional, cell-based; method in brief: as §2
[11] = Binding affinity to c-myc G-quadruplex DNA (unknown origin) assessed as increase in melting temperature by FRET assay; method in brief: as §3
[12] = Binding affinity to c-myc G-quadruplex DNA (unknown origin) assessed as change in melting temperature at 3 uM by FRET assay; method in brief: as §3

IC50 (HeLa) [µM]	Drug uptake [1]	IC50 (MDA-MB-231) [µM]	Drug uptake [2]	IC50 (MCF7 [3]) [µM]	ΔTm [4] [°C]	Activity [5] [%]	Activity [6]	Activity [9] [%]	Activity [11]	ΔTm [12] [°C]	SMILES	Activity (MCF7 [7]) [%]	Activity (MCF7 [8])	Activity (MCF7 [10])
62.4	Not Active	60	Not Active	184	–	–	–	–	–	–	O=S(=O)(O)c1ccc(-c2nc3c4cccnc4c4ncccc4c3[nH]2)cc1	–	–	–
8.5	Active	3.6	Active	22.9	3.4	9.4	Dose-dependent effect	23	Dose-dependent effect	6.4	Brc1ccc(-c2nc3c4cccnc4c4ncccc4c3[nH]2)cc1	<20	Active	Active
7.9	Active	36	Active	27.3	–	–	–	–	–	–	Brc1ccccc1-c1nc2c3cccnc3c3ncccc3c2[nH]1	–	–	–
240	Not Active	152	Not Active	162	–	–	–	–	–	–	O=S(=O)(O)c1ccccc1-c1nc2c3cccnc3c3ncccc3c2[nH]1	–	–	–
5.1	Not Active	74.2	Not Active	72.6	–	–	–	–	–	–	c1ccc(-c2nc3c4cccnc4c4ncccc4c3[nH]2)cc1	–	–	–
